According to ChEMBL document CHEMBL4007439, “Design, Synthesis, and Evaluation of a Novel Series of Oxadiazine Gamma Secretase Modulators for Familial Alzheimer's Disease” (J Med Chem, 2017):
Active and inactive are the calls of the source. No cut-off for these calls is given here.

Tests used:
Mus musculus = experiment: Reduction in amyloid beta 42 levels in mouse brain at 30 mg/kg, po measured at 6 hrs post dose by ELISA; format: functional
Method in brief: (§1)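 Single oral dose of 30 mg/kg; brain (mouse, rat) and rat CSF Aβ42 and Aβ37 measured 6 h post-dose, expressed relative to vehicle; total and free brain drug levels and brain:plasma ratio taken at the same time.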

[1] = Unbound intrinsic clearance in rat hepatocytes; format: ADME, cell-based, Hepatocyte
[2] = Modulation of gamma-secretase in human H4 cells expressing human APP751 assessed as inhibition of amyloid beta 42 production incubated overnight by sandwich ELISA; format: cell-based
Method in brief: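 Aβ42 EC50 in H4 cells overexpressing WT human APP751; each value is the average of n > 2 assays, each run in duplicate.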

[3] = Ratio of drug level in brain to plasma in mouse at 30 mg/kg, po measured at 6 hrs post dose; format: ADME, organism-based; conditions: read-out: BPR; method in brief: as §1
[4] = Total drug level in mouse brain at 30 mg/kg, po measured at 6 hrs post dose; format: ADME, organism-based; conditions: read-out: Drug uptake; method in brief: as §1
Brain = experiment: Unbound drug level in mouse brain at 30 mg/kg, po measured at 6 hrs post dose; format: ADME, organism-based; conditions: in vivo; method in brief: as §1

EC50 ([2]; Homo sapiens) [nM]	Structure (SMILES)	Activity (Mus musculus)	further results
27	COc1nc(C2=NOC[C@H](COc3ccc(Cl)cc3C(F)(F)F)N2)ccc1-n1cnc(C)c1	inactive	CL free [1]: 229.8 L/h/kg
2890	COc1cc(C2=NOC[C@@H](COc3ccc(F)cc3C)N2)ccc1-n1cnc(C)c1	inactive	
8	COc1nc(C2=NOC[C@H](c3cc4ccccc4s3)N2)ccc1-n1cnc(C)c1		inhibition in vivo at 30 mg/kg (Mus musculus): 34%; Kp at 6 h [3]: 2.8; concentration at 6 h [4]: 30.2 µM; CL free [1]: 25.8 L/h/kg; Drug uptake(free) (Brain): 76 nM
109	COc1cc(C2=NOC[C@H](COc3ccc(F)cc3C)N2)ccc1-c1ccnc(C)c1	inactive	
230	COc1cc(C2=NOC[C@H](COc3ccc(F)cc3C)N2)ccc1-n1cnc(C)c1	inactive	
249	COc1cc(C2=NOC[C@H](COc3ccc(Cl)cc3C(F)(F)F)N2)ccc1-c1ccnc(C)c1	inactive	
197	COc1nc(C2=NOC[C@@H]3[C@H](Oc4ccc(F)cc4C)CCCN23)ccc1-n1cnc(C)c1		
604	COc1nc(C2=NOC[C@H](COc3ccc(F)cc3C)N2)ccc1-c1cnn(C)c1		
1360	COc1nc(C2=NOC[C@H](COc3ccc(F)cc3C)N2)ccc1-c1ocnc1C		
> 3000	COc1nc(C2=NOC[C@H]3[C@@H](Oc4ccc(F)cc4C)CCCN23)ccc1-n1cnc(C)c1		
98	COc1nc(C2=NOC[C@H](COc3ccc(F)cc3C)N2)ccc1-c1ccnc(C)c1		CL free [1]: 195.5 L/h/kg
	COc1nc(C2=NOCC3CN(c4ccc(Cl)cc4C(F)(F)F)CCN23)ccc1-n1cnc(C)c1 (single isomer, unassigned; (+))		EC50 [2]: 64 nM
